# pEC50, pIC50, pKi: −log10 of the molar value. The source made the active and inactive calls. The rule behind the calls is not given here.
# Assays:
# [1] = target: T1, Signal transducer and activator of transcription 3 (Homo sapiens, UniProt P40763); conditions: JJN3, 20 uM
# [2] = target: T1, Signal transducer and activator of transcription 3; conditions: JJN3, 20 uM; remark: listed apart in the source
# [3] = target: T1, Signal transducer and activator of transcription 3; conditions: JJN3, 20 uM; remark: listed apart in the source
# [4] = Solubility of the compound in water; type: physicochemical; conditions: buffer
# [5] = target: T1, Signal transducer and activator of transcription 3; conditions: MDA-MB-468, 20 uM
# [6] = Cytotoxicity against human JJN-3 cells after 72 hrs by MTS assay; type: functional, cell-based; conditions: JJN-3, 72 h
# [7] = target: T1, Signal transducer and activator of transcription 3; conditions: MDA-MB-468, 20 uM; remark: listed apart in the source
# [8] = target: T1, Signal transducer and activator of transcription 3; conditions: MDA-MB-468, 20 uM; remark: listed apart in the source
# [9] = target: T1, Signal transducer and activator of transcription 3; conditions: JJN-3, 20 uM
# [10] = target: T1, Signal transducer and activator of transcription 3; conditions: MDA-MB-468, 20 uM; remark: listed apart in the source
# [11] = target: T1, Signal transducer and activator of transcription 3; experiment: Inhibition of STAT3 using fluorescent probe 5-carboxyfluorescein-GpYLPQTV-NH2 after 15 mins by fluorescence polarisation assay
# [12] = target: T2, Signal transducer and activator of transcription 3 (Mus musculus, UniProt P42227); experiment: Inhibition of STAT3 in mouse NIH3T3/vSrc nuclear extract assessed as disruption of the Stat3-DNA complex pre-incubated for 30 mins by EMSA analysis
# T2 sequence (P42227 whole entry): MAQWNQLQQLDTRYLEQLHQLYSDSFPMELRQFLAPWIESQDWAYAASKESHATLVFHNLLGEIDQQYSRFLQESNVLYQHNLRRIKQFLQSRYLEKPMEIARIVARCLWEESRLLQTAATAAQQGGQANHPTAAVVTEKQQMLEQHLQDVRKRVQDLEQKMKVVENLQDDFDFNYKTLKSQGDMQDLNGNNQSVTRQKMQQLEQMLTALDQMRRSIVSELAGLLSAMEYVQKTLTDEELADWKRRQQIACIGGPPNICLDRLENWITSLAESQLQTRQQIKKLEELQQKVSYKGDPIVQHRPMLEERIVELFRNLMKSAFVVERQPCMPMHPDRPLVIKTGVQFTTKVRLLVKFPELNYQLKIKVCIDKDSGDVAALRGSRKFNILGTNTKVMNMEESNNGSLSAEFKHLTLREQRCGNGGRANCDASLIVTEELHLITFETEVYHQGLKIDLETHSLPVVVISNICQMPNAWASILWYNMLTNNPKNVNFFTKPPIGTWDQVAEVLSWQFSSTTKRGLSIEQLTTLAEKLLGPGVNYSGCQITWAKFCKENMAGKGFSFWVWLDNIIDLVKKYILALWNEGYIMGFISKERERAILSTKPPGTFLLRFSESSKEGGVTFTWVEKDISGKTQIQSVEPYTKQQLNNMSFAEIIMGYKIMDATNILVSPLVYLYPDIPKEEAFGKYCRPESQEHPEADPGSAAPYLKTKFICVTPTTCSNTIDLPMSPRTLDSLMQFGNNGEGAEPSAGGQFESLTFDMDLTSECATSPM
# Procedure, shortened: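 NIH3T3/vSrc nuclear extracts were pre-incubated with a range of compound concentrations for 30 min at room temperature. They were then incubated with 32P-labelled hSIE probe (c-fos m67 variant) for 30 min at 30 °C and resolved by EMSA. Stat3 DNA-binding bands were quantified as percent of control, and IC50 was derived from those plots.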
# [13] = target: T1, Signal transducer and activator of transcription 3; experiment: Inhibition of STAT3 phosphorylation in human MDA468 cells at 100 uM after 24 hrs by Western blotting; type: cell-based; conditions: MDA-MB-468
# Procedure, shortened: (§1)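 Intact MDA-468 or JJN3 cells were treated for 24 h, with DMSO as the untreated control. Cells were lysed in Tris-HCl/EDTA/1% NP-40/150 mM NaCl for 30 min on ice, freeze-thawed once at −80 °C and centrifuged at 12000g for 15 min. Whole-cell lysates were run on 6.5–15% SDS-PAGE and immunoblotted for pY705Stat3 and total Stat3.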
# [14] = Inhibition of mouse STAT5 using fluorescent probe 5-carboxyfluorescein-GpYLPQTV-NH2 after 30 mins by fluorescence polarisation assay
# [15] = target: T1, Signal transducer and activator of transcription 3; experiment: Inhibition of STAT3 phosphorylation in human JJN-3 cells at 100 uM after 24 hrs by Western blotting; type: cell-based
# Procedure, shortened: as §1
# [16] = target: T3, Signal transducer and activator of transcription 1 (Mus musculus, UniProt P42225); experiment: Inhibition of mouse STAT1 using fluorescent probe 5-carboxyfluorescein-GpYLPQTV-NH2 after 30 mins by fluorescence polarisation assay
# T3 sequence (P42225 whole entry): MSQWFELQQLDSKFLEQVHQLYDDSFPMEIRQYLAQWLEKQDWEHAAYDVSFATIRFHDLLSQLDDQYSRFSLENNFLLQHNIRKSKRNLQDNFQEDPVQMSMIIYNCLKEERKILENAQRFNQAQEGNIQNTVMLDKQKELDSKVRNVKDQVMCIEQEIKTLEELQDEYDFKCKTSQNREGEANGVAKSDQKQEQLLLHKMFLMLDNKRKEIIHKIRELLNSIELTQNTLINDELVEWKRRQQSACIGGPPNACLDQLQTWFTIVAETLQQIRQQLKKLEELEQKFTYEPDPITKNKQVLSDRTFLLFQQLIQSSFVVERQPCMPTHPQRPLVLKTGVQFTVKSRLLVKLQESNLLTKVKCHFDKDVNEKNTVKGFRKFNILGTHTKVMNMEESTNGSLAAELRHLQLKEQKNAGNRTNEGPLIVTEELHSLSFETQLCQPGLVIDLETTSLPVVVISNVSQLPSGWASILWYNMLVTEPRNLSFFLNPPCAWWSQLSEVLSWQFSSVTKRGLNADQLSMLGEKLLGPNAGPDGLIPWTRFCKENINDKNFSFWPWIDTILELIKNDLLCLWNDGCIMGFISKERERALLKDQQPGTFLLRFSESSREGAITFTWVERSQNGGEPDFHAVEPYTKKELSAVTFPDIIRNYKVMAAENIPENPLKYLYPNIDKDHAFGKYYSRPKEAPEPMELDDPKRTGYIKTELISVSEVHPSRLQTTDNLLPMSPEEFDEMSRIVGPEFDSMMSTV
# [17] = target: T2, Signal transducer and activator of transcription 3; experiment: Inhibition of mouse STAT3 SH2 domain using fluorescent probe 5-carboxyfluorescein-GpYLPQTV-NH2 after 30 mins by fluorescence polarisation assay
# DU-145 = experiment: Cytotoxicity against human DU145 cells after 72 hrs by MTS assay; type: functional, cell-based; conditions: DU-145, 72 h
# [18] = Lipophilicity, log P of the compound; type: physicochemical; conditions: octanol/water
# [19] = Cytotoxicity against human MDA468 cells after 72 hrs by MTS assay; type: functional, cell-based; conditions: MDA-MB-468, 72 h
# T1 sequence (P40763 whole entry): as the sequence (P42227 whole entry) above, with D760E counted along it
smiles,measurement,setting,value
CN(CC(=O)N(Cc1ccc(C2CCCCC2)cc1)c1ccc(C(=O)O)c(O)c1)S(=O)(=O)c1c(F)c(F)c(F)c(F)c1F,inhibition,[1],Active
same,inhibition,[2],Active
same,inhibition,[3],Active
same,solubility,[4],soluble
same,inhibition,[5],Active
same,pEC50,[6],4.78
same,inhibition,[7],Active
same,inhibition,[8],Active
same,inhibition,[9],Active
same,inhibition,[10],Active
CN(CC(=O)N(Cc1ccc(C2CCCCC2)cc1)c1ccc(C(=O)O)c(O)c1)S(=O)(=O)c1ccc(-c2ccccc2)cc1,pKi,[11],5.21
same,pIC50,[12],4.18
CN(CC(=O)N(Cc1ccc(C2CCCCC2)cc1)c1ccc(C(=O)O)c(O)c1)S(=O)(=O)c1cn(C)cn1,pKi,[11],< 4.00
same,pIC50,[12],< 3.52
Cc1ccc(S(=O)(=O)N(C)CC(=O)N(Cc2ccc(C3CCCCC3)cc2)c2ccc(C(=O)O)c(O)c2)cc1,inhibition,[13],Active
same,pKi,[14],< 4.60
same,inhibition,[15],Active
same,pKi,[16],< 4.60
same,pKi,[17],4.82
CN(CC(=O)N(Cc1ccc(C2CCCCC2)cc1)c1ccc(C(=O)O)c(O)c1)S(=O)(=O)c1cccc2ccccc12,solubility,[4],Insoluble
same,pEC50,[6],3.97
same,pEC50,DU-145,4.13
same,logP,[18],5.95
same,pEC50,[19],4.33
COc1ccc(S(=O)(=O)N(C)CC(=O)N(Cc2ccc(C3CCCCC3)cc2)c2ccc(C(=O)O)c(O)c2)cc1,pIC50,[12],4.17
CN(CC(=O)N(Cc1ccc(C2CCCCC2)cc1)c1ccc(C(=O)O)c(O)c1)S(=O)(=O)c1ccc(F)cc1,pIC50,[12],< 3.52

# — ChEMBL document CHEMBL1828629, “Identification of a non-phosphorylated, cell permeable, small molecule ligand for the Stat3 SH2 domain” (Bioorg Med Chem Lett, 2011)
